# TRPC4 agonist: activators of mouse TRPC4 channel, primary screen, Fluo4 calcium, HEK293 TRPC4beta/mu-opioid cells; B-score at 10 µM; Short transient receptor potential channel 4 (Mus musculus), Q9QUQ5; AID 2237, 2010; Fluo4 calcium fluorescence; hits give high values; 310,000 tested, 0.49% active;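 active means B-score above 5 SD of library B-scores, and initial fluorescence ratio not above library mean plus 5 SD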;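 further: positive B-score marks a calcium rise read as TRPC4 activation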
#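 Assay system: HEK293 cells stably co-expressing mouse TRPC4beta and mu-opioid receptor / Timing: Fluo4 dye loading 45 min at room temperature, 110 s recording / Signal: Fluo4 calcium-sensitive dye fluorescence, kinetic, 1 Hz baseline / Read-out: integrated baseline-normalised fluorescence ratio, converted to per-well B score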
# TRPC4 block: inhibitors of mouse TRPC4 channel, primary screen, Fluo4 calcium, HEK293 TRPC4beta/mu-opioid cells; B-score at 10 µM; AID 2247, 2010; 300,000 tested, 0.39% active; DAMGO-evoked Fluo4 calcium flux; hits give low values;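 active means B-score over 3 SD under the library average, no early fluorescence shift, positive overall ratio signal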
#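 Assay system – HEK293 line stably carrying TRPC4beta and mu-opioid receptor · Doses – single dose · Detection – Fluo4 calcium-dye fluorescence, kinetic read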
# TRPC4 PAM: positive allosteric modulators of TRPC4, primary screen, cell-based, mouse TRPC4beta, HEK293 mu-opioid, Fluo-4 calcium. 310,000 tested, 0.42% active. B-score at 10 µM. Short transient receptor potential channel 4 (Mus musculus), Q9QUQ5. DAMGO EC20, Fluo-4 Ca2+ flux; hits give high values. AID 2227, 2009;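 active means B-score of calcium response area above 5 SD of library B-scores, with initial fluorescence ratio within 5 SD of library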;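 further: B-score of integrated fluorescence ratio over time as area under calcium response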
# TRPC6 inhibitor: mouse TRPC6 channel inhibitors, primary screen, cell-based, HEK293, membrane potential dye; Short transient receptor potential channel 6 (Mus musculus), Q61143; ACh-evoked depolarization; hits give low values; B-score at 10 µM; 310,000 tested, 1.1% active; AID 2553, 2010;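 active means B-score under library mean minus 3 SD, initial fluorescence not abnormally high, positive integrated signal ratio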;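 further: B-score derived from integrated fluorescence ratio over the kinetic read; more negative B-score means stronger inhibition of depolarization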
# Target sequence (Q61143 whole entry, looked up): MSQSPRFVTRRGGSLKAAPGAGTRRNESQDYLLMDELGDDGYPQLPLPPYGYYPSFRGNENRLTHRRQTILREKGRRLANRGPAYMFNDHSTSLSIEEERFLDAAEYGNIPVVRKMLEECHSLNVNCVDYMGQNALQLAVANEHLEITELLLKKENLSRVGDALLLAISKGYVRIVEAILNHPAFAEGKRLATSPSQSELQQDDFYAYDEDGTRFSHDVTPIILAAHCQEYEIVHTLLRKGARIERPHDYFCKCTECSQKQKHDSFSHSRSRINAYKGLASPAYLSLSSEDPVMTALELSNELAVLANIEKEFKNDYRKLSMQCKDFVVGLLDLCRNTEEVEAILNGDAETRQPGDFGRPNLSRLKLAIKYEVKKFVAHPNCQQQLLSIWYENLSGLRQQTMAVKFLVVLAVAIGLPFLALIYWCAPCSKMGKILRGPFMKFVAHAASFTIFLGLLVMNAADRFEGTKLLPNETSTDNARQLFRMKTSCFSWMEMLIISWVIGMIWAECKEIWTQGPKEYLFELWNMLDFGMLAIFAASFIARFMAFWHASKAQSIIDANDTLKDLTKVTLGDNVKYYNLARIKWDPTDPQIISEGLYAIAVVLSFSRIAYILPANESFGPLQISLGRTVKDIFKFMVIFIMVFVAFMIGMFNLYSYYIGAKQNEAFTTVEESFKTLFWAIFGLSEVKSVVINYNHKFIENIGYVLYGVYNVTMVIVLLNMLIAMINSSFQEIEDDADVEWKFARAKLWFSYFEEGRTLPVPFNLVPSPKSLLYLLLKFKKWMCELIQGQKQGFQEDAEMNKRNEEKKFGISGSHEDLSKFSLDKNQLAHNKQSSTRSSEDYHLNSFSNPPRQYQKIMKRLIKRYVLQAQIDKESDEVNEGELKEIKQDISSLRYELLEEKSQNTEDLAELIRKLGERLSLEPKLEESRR
# TRPC6 activator: mouse TRPC6 channel activators, primary screen, cell-based, HEK293, membrane potential dye; 310,000 tested, 0.13% active; B-score at 10 µM; HEK293-TRPC6 membrane potential dye fluorescence; hits give high values; AID 2550, 2010; Short transient receptor potential channel 6 (Mus musculus), Q61143;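 active means B-score of the integrated fluorescence ratio above library mean plus 3 SD, and starting fluorescence ratio within library mean plus 5 SD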;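 further: higher score means more depolarization so channel activation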
# TRPC4 sel inh 2: mouse TRPC4 off-target activity of TRPC6 inhibitors, second screen; shares compounds with TRPC6 inhibitor; inhibition, % at 10 µM; HEK293 TRPC4/MOR, membrane potential dye fluorescence; channel activated by saturating DAMGO dose; AID 2776; 920 tested, 42% active;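 active means compounds whose fluorescence signal differed from control wells by over 3 SD, either direction, in both duplicate plates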
# TRPC4 spec: mouse TRPC4 modulation by TRPC6 hits, confirmation, selectivity assay for TRPC6 inhibitor project, cell-based, HEK293 TRPC4/mu-opioid, membrane potential dye; shares compounds with TRPC6 inhibitor; membrane potential fluorescence; activity change, negative = inhibition, % at 10 µM; 920 tested, 61% active;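 active means rise or fall in signal beyond 3 SD of buffer-only wells in both replicate plates, either sign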;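 further: integrated kinetic ratio of fluorescence range over baseline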
# HEK293 MPD ctr 2-1: nonspecific membrane potential effects, parental HEK293, confirmation, counter-screen for TRPC6 inhibitor project, cell-based, second counter screen. shares compounds with TRPC6 inhibitor. parental HEK293 membrane potential dye fluorescence; maximal acetylcholine challenge after compound addition. signal change vs control, % at 10 µM. 920 tested, 31% active;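 active means membrane potential signal moving either way by over 3 SD of the maximum-effect control, in both duplicate plates, meaning non-specific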
# HEK293 MPD ctr-1: membrane potential modulation in parental HEK293, confirmation, counter-screen for TRPC6 inhibitor project, cell-based | shares compounds with TRPC6 inhibitor | parental HEK293 membrane potential dye fluorescence | membrane potential signal change, % at 10 µM | 920 tested, 60% active | AID 2780, 2010;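 active means membrane potential signal shifting up or down by more than 3 SD of buffer-only wells, on both duplicate plates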
# HEK293 MPD ctr-2: parental HEK293 membrane potential modulation, confirmation, counter-screen for TRPC6 modulator project, cell-based | shares compounds with TRPC6 inhibitor | membrane potential dye fluorescence | membrane potential signal change, % at 10 µM | 2,400 tested, 51% active;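 active means membrane potential signal moves up or down beyond 5 SD from buffer-only wells, on both duplicate plates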
# HEK293 MPD ctr 2-2: parental HEK293 nonspecific activity of TRPC6 modulators, second screen. shares compounds with TRPC6 inhibitor. membrane potential dye fluorescence; after compound, maximal acetylcholine stimulation. inhibition, % at 10 µM. 2,400 tested, 14% active;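 active means membrane potential signal drops by more than 5 SD from the mean control signal, in both duplicate plates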;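 further: plate controls were acetylcholine ECmax control wells for no effect and buffer only wells for full effect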
# TRPC4/MOR mod: TRPC4 modulation by TRPC6 hit compounds, confirmation, selectivity assay for TRPC6 modulator project, cell-based, HEK293 TRPC4/mu-opioid, membrane potential dye, mouse; 2,400 tested, 69% active; percent change from control (negative = decrease, positive = increase), % at 10 µM; shares compounds with TRPC6 inhibitor; membrane potential fluorescence; AID 488927, 2010;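 active means membrane potential signal moved up or down beyond 5 SD of buffer control wells, in both duplicate plates, actives on both sides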;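 further: plate controls were assay buffer wells for no effect and DAMGO maximal-effect wells for full effect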
# TRPC4/MOR inh 2: second selectivity test of TRPC6 modulators against mouse TRPC4 | shares compounds with TRPC6 inhibitor | HEK293 TRPC4/mu-opioid, membrane potential dye fluorescence; stimulated with maximal-effect DAMGO | inhibition, % at 10 µM | 2,400 tested, 55% active;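 active means drop in membrane potential signal beyond 5 SD of the control wells in both duplicate plates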;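 further: TRPC4 counter screen for TRPC6 hits run under conditions tuned for TRPC6 not TRPC4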
# TRPC6 block conf: mouse TRPC6 channel inhibitors, confirmation, HEK293 cells, membrane potential dye, duplicate; 3,300 tested, 43% active; inhibition, % at 10 µM; AID 488960, 2010; shares compounds with TRPC6 inhibitor; ACh-evoked depolarization;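 active means fluorescence ratio falls more than 5 SD below the full-stimulation control mean, in both duplicate runs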;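 further: integrated fluorescence ratio of peak minus minimum over baseline after agonist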
# TRPC6 act conf: mouse TRPC6 channel activators, confirmation, HEK293 cells, membrane potential dye, duplicate. 2,800 tested, 11% active. shares compounds with TRPC6 inhibitor. HEK293-TRPC6 membrane potential dye fluorescence, FDSS. AID 488961, 2010. activation, % at 10 µM;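 active means ratio signal rise beyond 5 SD above unstimulated control wells' mean, seen in both duplicate runs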;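 further: plate controls were buffer EC0 wells for no effect and acetylcholine ECmax response for full effect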
# Numbers without * were called inactive; i = inactive; nt = no result shown; + = active, no number. In the library only some 2.3% were active in any assay of this set; here they are far more common.
SMILES,TRPC4 agonist,TRPC4 block,TRPC4 PAM,TRPC6 inhibitor,TRPC6 activator,HEK293 MPD ctr-2,HEK293 MPD ctr 2-2,TRPC4/MOR mod,TRPC4/MOR inh 2,TRPC6 block conf,TRPC6 act conf,others
COc1ccccc1CN1CC(C(=O)NCc2c(F)ccc(C)c2F)CCC1=O (stereo not drawn),i,i,i,i,i,nt,nt,nt,nt,nt,nt,
CNCCC1Sc2ccccc2Oc2ccccc21 (stereo not drawn),i,i,i,-5.6*,i,86%*,i,41%*,59%*,i,nt,
CN1CCN(CCCNC(=O)c2ccc3c(c2)N(Cc2ccccc2)CCS3)CC1,i,i,i,-7.9*,i,nt,nt,nt,nt,i,i,TRPC4 sel inh 2=62%*;TRPC4 spec=i;HEK293 MPD ctr 2-1=i;HEK293 MPD ctr-1=i
CC1CCCN(C(=O)CNC(=O)c2ccco2)C1 (stereo not drawn),i,i,i,i,i,nt,nt,nt,nt,nt,nt,
O=[N+]([O-])C1=CC=C2C(=NC3(CCCCC3)N2O)C1=NC1CCCCC1,i,i,i,i,i,nt,nt,nt,nt,nt,nt,
Oc1ccc(Cl)cc1Cc1cc(Cl)ccc1O,i,i,i,-5.1*,i,i,69%*,-12%*,63%*,66%*,i,
Cc1ccc(/C=N/NC(=O)c2nnn(-c3nonc3N)c2C(C)C)o1,i,i,i,i,i,nt,nt,nt,nt,nt,nt,
CN(C)C(CNC(=O)c1ccc(NC(=O)c2cccs2)cc1)c1ccccc1 (stereo not drawn),i,i,i,i,i,nt,nt,nt,nt,nt,nt,
O=[N+]([O-])c1ccc(C[n+]2cc(-c3ccc(Cl)c(Cl)c3)n3c2CCCCC3)cc1,i,i,i,i,i,nt,nt,nt,nt,nt,nt,
CC(NC(=O)CC1CCCCC1)c1ccccc1 (stereo not drawn),i,i,i,i,i,nt,nt,nt,nt,nt,nt,
CCCCN(CCCC)CCNC(=O)CN1C(=O)CSc2ccc(S(=O)(=O)N3CCOCC3)cc21,i,i,i,i,i,nt,nt,nt,nt,nt,nt,
O=C1/C(=C\c2cc(Cl)c(O)c(Cl)c2)SC(=S)N1Cc1ccccc1,97*,i,35*,i,152*,+,i,538%*,i,i,594%*,
COc1ccc(-n2cc(CNCCCn3ccnc3)c(-c3cccc(F)c3)n2)cc1,i,i,i,-6*,i,i,i,-8.5%*,74%*,42%*,i,
CC(C)c1nc2cc(C(=O)N3CCNC(=O)C3c3ccc(F)cc3)ccc2o1 (stereo not drawn),i,i,i,i,i,nt,nt,nt,nt,nt,nt,
COc1ccc(-c2cc3nc(C)cc(N)n3n2)cc1,i,i,i,-5*,i,-143%*,i,-22%*,i,i,i,
CN(C)CCNC(=O)c1sc2nc(-c3ccccc3)cc(C(F)(F)F)c2c1N,83*,i,i,i,16*,312%*,i,57%*,45%*,nt,144%*,
CCCc1cc(=O)oc2c(C)c(OCC(=O)NCCCn3ccnc3)ccc12,i,i,i,-5.8*,i,-136%*,i,-20%*,i,i,i,
CCOC(=O)C1CCN(c2ncnc3c(C)csc23)CC1,i,i,i,i,i,nt,nt,nt,nt,nt,nt,
O=C(c1ccco1)N1CCN(Cc2cc(=O)c(OCc3ccc([N+](=O)[O-])cc3)co2)CC1,i,i,i,i,i,nt,nt,nt,nt,nt,nt,
OCc1ncc(-c2ccccc2)s1,i,i,i,i,i,nt,nt,nt,nt,nt,nt,
CNCCCOc1ccc(Cl)cc1C(C)(C)C,i,i,50*,-6*,i,i,i,i,i,i,i,
Nc1c(-c2ccccc2)sc2ccc3ccccc3[n+]12,i,i,i,-5*,i,-99%*,i,-18%*,i,44%*,i,
Cc1ccc(NC(=O)CCNC(=O)c2ccco2)cc1Cl,i,i,i,i,i,nt,nt,nt,nt,nt,nt,
CC(=O)Nc1ccc(S(=O)(=O)NCCC(=O)OCC(=O)N2CCN(C(=O)c3ccco3)CC2)cc1,i,i,i,i,i,nt,nt,nt,nt,nt,nt,
CCc1ccccc1Nc1nc2ccccc2n1CC,i,i,i,i,i,nt,nt,nt,nt,nt,nt,

# High-throughput results as filed in PubChem.
